In ChEMBL document CHEMBL4619820, “Development of Novel AKR1C3 Inhibitors as New Potential Treatment for Castration-Resistant Prostate Cancer” (J Med Chem, 2020):
Calls of active or inactive are those of the source.

Tests used:
Assay type in all cases: functional, cell-based
[1] = test system: CWR22R; experiment: Induction of cell death in human 22Rv1 cells 50 uM pre-incubated for 2 hrs before addition of pregnenolone for 24 hrs
[2] = test system: CWR22R; experiment: Inhibition of TMPRSS2 mRNA expression in human 22Rv1 cells at 10 uM pre-incubated for 2 hrs before pregnenolone stimulation for 24 hrs by RT-qPCR analysis
In short: (§1)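 22Rv1 cells pretreated 2 h with test agents, then stimulated 24 h with 20 nM pregnenolone; AR, TMPRSS2 and PSA mRNA measured by RT-qPCR, given as ratio to pregnenolone-free control.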

[3] = test system: CWR22R; experiment: Inhibition of pregnenolone-induced cell proliferation of human 22Rv1 cells at 10 uM pre-incubated for 2 hrs before pregnenolone stimulation for 72 hrs by alamar blue assay
In short: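 22Rv1 cells (AKR1C3- and AR-expressing) pretreated 2 h with agents, then cultured 72 h with 20 nM pregnenolone; viable cell number given as percent of pregnenolone-free control.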

[4] = test system: CWR22R; experiment: Induction of apoptosis in human 22Rv1 cells assessed as increase in cleaved caspase-3 level at 50 uM pre-incubated for 2 hrs before addition of pregnenolone for 24 hrs by Western blot analysis
In short: (§2)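 Apoptotic markers in 22Rv1: 2 h pretreatment with or without 10 μM inhibitor and/or 50 μM enzalutamide, then 24 h 20 nM pregnenolone; Bax/Bcl-2 ratio as percent of control; cleaved caspase-3 also by immunofluorescence with DAPI.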

[5] = test system: CWR22R; experiment: Induction of ROS generation in human 22Rv1 cells at 50 uM by DCFH-DA dye based flow cytometric analysis
In short: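 22Rv1 cells exposed 3 h to 10 μM inhibitor and/or abiraterone, or 50 μM enzalutamide; intracellular ROS by flow cytometry as DCF-positive cells, percent of vehicle control.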

[6] = test system: CWR22R; experiment: Induction of apoptosis in human 22Rv1 cells assessed as effect on Bax protein expression level at 50 uM pre-incubated for 2 hrs before addition of pregnenolone for 24 hrs by Western blot analysis; in short: as §2
[7] = test system: CWR22R; experiment: Inhibition of PSA mRNA expression in human 22Rv1 cells at 10 uM pre-incubated for 2 hrs before pregnenolone stimulation for 24 hrs by RT-qPCR analysis; in short: as §1
[8] = test system: CWR22R; experiment: Induction of apoptosis in human 22Rv1 cells assessed as effect on cleaved PARP protein expression level at 50 uM pre-incubated for 2 hrs before addition of pregnenolone for 24 hrs by Western blot analysis; in short: as §2
[9] = test system: CWR22R; experiment: Induction of apoptosis in human 22Rv1 cells assessed as effect on cleaved caspase-3 protein expression level at 50 uM pre-incubated for 2 hrs before addition of pregnenolone for 24 hrs by Western blot analysis; in short: as §2
[10] = test system: CWR22R; experiment: Inhibition of AR mRNA expression in human 22Rv1 cells at 10 uM pre-incubated for 2 hrs before pregnenolone stimulation for 24 hrs by RT-qPCR analysis; in short: as §1

CNC(=O)c1ccc(N2C(=S)N(c3ccc(C#N)c(C(F)(F)F)c3)C(=O)C2(C)C)cc1F
active: Activity [1] | inhibition [2] | inhibition [3] | Activity [4] | Activity [5] | Activity [6] | inhibition [7] | Activity [8] | Activity [9] | inhibition [10]
